Laboratory results as given in ChEMBL document CHEMBL4041524, “Synthesis and Characterization of a Novel γ-Aminobutyric Acid Type A (GABAA) Receptor Ligand That Combines Outstanding Metabolic Stability, Pharmacokinetics, and Anxiolytic Efficacy” (J Med Chem, 2016).
Active and inactive are the calls of the source. No cut-off for these calls is given here.

Key:
[1] = test system: Rattus norvegicus; experiment: Toxicity in water-deprived Sprague-Dawley rat assessed as effect on water drinking time during nonpunished period up to 60 mg/kg, po administered 30 mins prior to testing; format: organism-based; conditions: in vivo, 0.5 h
[2] = test system: Liver; experiment: Metabolic stability in mouse liver microsomes assessed as compound remaining at 4 uM measured after 30 mins in presence of NADPH by LC-MS/MS analysis; format: ADME, microsome; conditions: 0.5 h
In short: (§1)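 Human, mouse or rat liver microsomes were incubated with compound at 4 μM final for 30 min at 37 °C (n = 1). Percent of parent remaining was quantified by LC-MS/MS.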

[3] = Drug uptake in Sprague-Dawley rat brain at 10 mg/kg, po measured after 60 mins by LC-MS/MS analysis; format: ADME, organism-based; conditions: read-out: Drug uptake
In short: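 Sprague-Dawley rats (n = 3 per time point) were given 10 mg/kg p.o. Total plasma concentrations were taken at 15, 30, 60 and 120 min. Brain levels of the dosed ligand and of the carboxylic acid metabolite were taken at 60 or 120 min.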

[4] = Drug uptake in Sprague-Dawley rat brain at 10 mg/kg, ip measured after 4 hrs; format: ADME, organism-based; conditions: read-out: Drug uptake
In short: (§2)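 Rats were given 10 mg/kg i.p. (n = 3), and total plasma and brain concentrations were measured at 4 h. Unbound concentrations were calculated as Fu × total concentration, and Kp,uu = Cu,brain/Cu,plasma.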

[5] = Cytotoxicity against HEK293T cells assessed as viable cells measured after 18 hrs by CellTiter-Glo assay; format: cell-based, HEK-293T; conditions: human, read-out: LD50
In short: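 HEK293T cells were exposed to compound for 18 h (n = 4). Viable cells were quantified with CellTiter-Glo, and LD50 was derived.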

[6] = test system: Liver; experiment: Metabolic stability in human liver microsomes assessed as compound remaining at 4 uM measured after 30 mins in presence of NADPH by LC-MS/MS analysis; format: ADME, microsome; conditions: 0.5 h; in short: as §1
[7] = target: T1, GABA-A receptor; alpha-5/beta-3/gamma-2 (Homo sapiens) (UniProt P18507+P28472+P31644); experiment: Modulation of recombinant GABA alpha5beta3gamma2 receptor (unknown origin) expressed in Xenopus laevis oocytes assessed as change in GABA-induced EC(3 to 6) current at 10 uM by two-electrode voltage clamp assay; format: cell-based
In short: (§3)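 Xenopus laevis oocytes expressing α1, α2, α3 or α5 β3γ2 GABAARs were recorded by two-electrode voltage clamp. Modulation of the GABA EC3-6 current (taken as 100%) was tested at 100 nM, 1 μM and 10 μM in the same cells. Values are mean ± SEM, n = 3–4.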

[8] = target: GABA-A receptor; alpha-1/beta-3/gamma-2 (Homo sapiens) (UniProt P14867+P18507+P28472); experiment: Modulation of recombinant GABA alpha1beta3gamma2 receptor (unknown origin) expressed in Xenopus laevis oocytes assessed as change in GABA-induced EC(3 to 6) current at 1 uM by two-electrode voltage clamp assay; format: cell-based; in short: as §3
[9] = test system: Rattus norvegicus; experiment: Anxiolytic like activity in water-deprived Sprague-Dawley rat assessed as increase in water drinking time during punished period at 30 mg/kg, po administered 30 prior to testing by Vogel conflict test relative to vehicle control; format: functional
In short: (§4)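 Water-deprived male Sprague-Dawley rats (n = 6–8) drank during unpunished and punished periods, with licking suppressed by mild shock in punished periods. Compounds were given 30 min before testing. Analysis was ANOVA with Dunnett's test.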

[10] = Ratio of unbound concentration in Sprague-Dawley rat brain to plasma at 10 mg/kg, ip measured after 4 hrs; format: ADME, organism-based; in short: as §2
[11] = test system: Plasma; experiment: Fraction unbound in rat plasma by equilibrium dialysis method; format: ADME, cell-free
In short: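 Fraction unbound was determined in vitro by equilibrium dialysis with rat plasma protein and rat brain.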

[12] = test system: Mus musculus; experiment: Toxicity in Swiss mouse assessed as change in motor coordination by measuring number of falls from the rotating rod at 10 mg/kg, ip administered 30 mins prior to testing measured for 2 mins by rotarod test relative to control; format: organism-based; conditions: in vivo
In short: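 The same mice used for marble burying were placed on a rotarod at 4 r.p.m. for 2 min. No fall was scored success, one fall partial, and two falls failure.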

[13] = test system: Rattus norvegicus; experiment: Anxiolytic like activity in water-deprived Sprague-Dawley rat assessed as increase in water drinking time during punished period at 3 mg/kg, po administered 30 mins prior to testing by Vogel conflict test relative to control; format: functional, organism-based; in short: as §4
[14] = test system: Rattus norvegicus; experiment: Anxiolytic like activity in water-deprived Sprague-Dawley rat assessed as increase in water drinking time during punished period at 10 mg/kg, po administered 30 mins prior to testing by Vogel conflict test relative to control; format: functional; in short: as §4
[15] = target: T2, GABA-A receptor; alpha-3/beta-3/gamma-2 (Homo sapiens) (UniProt P18507+P28472+P34903); experiment: Modulation of recombinant GABA alpha3beta3gamma2 receptor (unknown origin) expressed in Xenopus laevis oocytes assessed as change in GABA-induced EC(3 to 6) current at 1 uM by two-electrode voltage clamp assay; format: cell-based; in short: as §3
[16] = target: T2, GABA-A receptor; alpha-3/beta-3/gamma-2 (Homo sapiens); experiment: Modulation of recombinant GABA alpha3beta3gamma2 receptor (unknown origin) expressed in Xenopus laevis oocytes assessed as change in GABA-induced EC(3 to 6) current at 100 nM by two-electrode voltage clamp assay; format: cell-based; in short: as §3
[17] = Half life in femoral artery/vein cannulated Sprague-Dawley rat at 1 mg/kg, iv administered […] as single dose by LC-MS/MS analysis; format: ADME, organism-based; conditions: in vivo
In short: (§5)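 Male Sprague-Dawley rats (n = 3 per time point) were dosed 1 mg/kg i.v. or 10 mg/kg i.p. Plasma concentrations were measured at set time points. Clearance, Vdss and T½ came from the i.v. arm, and AUC, Cmax and Tmax from the i.p. arm.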

[18] = Cmax in femoral artery/vein cannulated Sprague-Dawley rat at 10 mg/kg, ip administered […] as single dose by LC-MS/MS analysis; format: ADME, organism-based; set-up: dose 10 mg/kg, route intraperitoneal; conditions: in vivo; in short: as §5
[19] = target: T1, GABA-A receptor; alpha-5/beta-3/gamma-2 (Homo sapiens); experiment: Modulation of recombinant GABA alpha5beta3gamma2 receptor (unknown origin) expressed in Xenopus laevis oocytes assessed as change in GABA-induced EC(3 to 6) current at 1 uM by two-electrode voltage clamp assay; format: cell-based; in short: as §3
[20] = test system: Plasma; experiment: Unbound plasma concentration in Sprague-Dawley rat at 10 mg/kg, ip measured after 4 hrs; format: ADME, organism-based; conditions: in vivo
In short: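 Male Sprague-Dawley rats (n = 3) received 10 mg/kg i.p., and total plasma concentration was measured at 4 h. Fraction unbound in plasma was determined in vitro by equilibrium dialysis with rat plasma protein. Unbound concentration was calculated as fraction unbound × total concentration.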

## C#Cc1ccc2c(c1)C(c1ccccn1)=NCc1c(-c3cnco3)ncn1-2
[1]
  Activity: Non-Toxic
[2]
  Stability: 90%
[3]
  concentration at 1 h: 3.64 µM
[4]
  concentration at 4 h: 2.05 µM
[5]
  CC50 at 18 h: > 100 µM
[6]
  Stability: 91%
[7]
  Activity: 246%
[8]
  Activity: 155%
[9]
  Activity: 220%
[10]
  K(p,uu,brain): 0.66
[11]
  Fu: 25.9%
[12]
  Activity: Toxic
[13]
  Activity: inactive
[14]
  Activity: 240%
[15]
  Activity: 188%
[16]
  Activity: 109%
[17]
  half-life: 1.4 h
[18]
  Cmax: 3.09 µM
[19]
  Activity: 158%
[20]
  Cp(f): 0.552 µM
